The source made the active and inactive calls. The rule behind the calls is not given here.
Legend:
[1] = target: Human immunodeficiency virus type 1 reverse transcriptase (Human immunodeficiency virus 1, UniProt Q72547); test: Inhibition of HIV1 reverse transcriptase
[2] = system: Human immunodeficiency virus 1; test: Antiviral activity against HIV1 RF in human CEM-SS cells by XTT assay; assay type: functional, organism-based; conditions: for EC50: Human immunodeficiency virus 1, RF
[3] = Cytotoxicity against human CEM-SS cells by MTT assay; assay type: cell-based
[4] = Cytotoxicity against human MT4 cells by MTT assay; assay type: cell-based
[5] = system: Human immunodeficiency virus 1; test: Antiviral activity against HIV1 3B in human MT4 cells by MTT assay; conditions: for EC50: Human immunodeficiency virus 1, 3B
[6] = system: Human immunodeficiency virus 2; test: Antiviral activity against HIV2 ROD in human MT4 cells by MTT assay; conditions: for EC50: Human immunodeficiency virus 2, ROD
[7] = Metabolic stability in rat plasma; assay type: ADME, cell-free
Procedure, shortened: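 Compounds were incubated in reconstituted rat plasma (two lots, checked with a control compound), with 1,1-diphenylethylene as internal standard. Aliquot supernatants were analysed by HPLC with UV detection. Half-lives came from regression fits of concentration versus time and were averaged over at least two replicates.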

[8] = system: Human immunodeficiency virus 1; test: Antiviral activity against HIV1 with RT Y181C mutation; assay type: functional, organism-based
Procedure, shortened: (§1)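 Cytoprotection assay in CEM-SS cells infected with HIV-1 strains engineered to carry the NNRTI-resistance RT mutation (K103N or Y181C). Activity is expressed as the EC50 for protection of the cells from virus-induced cytopathic effect.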

[9] = system: Human immunodeficiency virus 1; test: Antiviral activity against HIV1 with RT K103N mutation; assay type: functional, organism-based; procedure, shortened: as §1

COc1c(C)cc(/C(=C/CCc2nnc(C)o2)c2cc(C)c3onc(OC)c3c2)cc1C(=O)SC
IC50 [1]: 33 µM
Activity [2]: inactive
CC50 [3]: 1.2 µM
CC50 [4]: 1.6 µM
Activity [5]: inactive
Activity [6]: inactive

COc1c(C)cc(/C(=C/CCc2nnc(C)o2)c2cc(C)c3on(C)c(=O)c3c2)cc1C(=O)SC
IC50 [1]: > 100 µM
Activity [2]: inactive
CC50 [3]: 17 µM
CC50 [4]: 37 µM
Activity [5]: inactive
Activity [6]: inactive

COc1c(C)cc(/C(=C\CCCc2nnc(C)o2)c2cc(C)c3onc(OC)c3c2)cc1C(=O)SC
IC50 [1]: 0.47 µM
EC50 [2]: 0.05 µM
CC50 [3]: 5.7 µM
CC50 [4]: 7 µM
half-life [7]: 14.4 h
EC50 [8]: > 100 µM
EC50 [9]: 0.4 µM
EC50 [5]: 0.14 µM
Activity [6]: inactive

COc1c(C)cc(C(=CCCc2nnn(C)n2)c2cc(C)c(OC)c(C(=O)SC)c2)cc1C(=O)SC
IC50 [1]: 67 µM
CC50 [3]: 33 µM
CC50 [4]: 7 µM
Activity [5]: inactive
Activity [6]: inactive

O=C1Nc2ccc(Cl)cc2C(C#CC2CC2)(C(F)(F)F)O1 (single isomer, unassigned) [EFAVIRENZ]
CC50 [4]: 6 µM
Activity [6]: inactive

COC(=O)CCC/C=C(\c1cc(C)c(OC)c(C(=O)OC)c1)c1cc(C)c2onc(OC)c2c1
IC50 [1]: 0.91 µM

COc1c(C)cc(/C(=C/CCc2nnc(C)o2)c2cccc(C#N)c2)cc1C(=O)SC
IC50 [1]: 55 µM
Activity [2]: inactive
CC50 [3]: 1.3 µM
CC50 [4]: 3.8 µM
Activity [5]: inactive
Activity [6]: inactive

COc1c(C)cc(/C(=C\CCc2nnc(C)o2)c2ccc(C#N)cc2)cc1C(=O)SC
IC50 [1]: 6.3 µM
EC50 [2]: 2.1 µM
CC50 [3]: 5.5 µM
CC50 [4]: 45 µM
EC50 [8]: > 100 µM
EC50 [9]: > 50 µM
EC50 [5]: 3.2 µM
Activity [6]: inactive

COc1c(C)cc(C(=CCCCc2nnc(C)o2)c2cc(C)c(OC)c(C(=O)SC)c2)cc1C(=O)SC
IC50 [1]: 6.7 µM
EC50 [2]: 2.2 µM
CC50 [3]: 5.3 µM
CC50 [4]: 4.4 µM
half-life [7]: 1.27 h
EC50 [8]: > 100 µM
EC50 [9]: > 50 µM
EC50 [5]: 1.3 µM
Activity [6]: inactive

COc1c(C)cc(/C(=C/CCc2nnc(C)o2)c2ccc(C#N)cc2)cc1C(=O)SC
IC50 [1]: 48 µM
Activity [2]: inactive
CC50 [3]: 1.2 µM
CC50 [4]: 3.2 µM
Activity [5]: inactive
Activity [6]: inactive

COc1c(C)cc(/C(=C\CCCc2nnc(C)o2)c2cccc(C#N)c2)cc1C(=O)SC
IC50 [1]: 0.52 µM
EC50 [2]: 0.5 µM
CC50 [3]: 12 µM
CC50 [4]: 36 µM
half-life [7]: 3.68 h
EC50 [8]: > 100 µM
EC50 [9]: 1.2 µM
EC50 [5]: 0.83 µM
Activity [6]: inactive

COC(=O)c1cc(/C(=C/CCc2nnc(C)o2)c2cc(C)c3oc(=O)n(C)c3c2)cc(C)c1OC
IC50 [1]: 1 µM
EC50 [2]: 0.43 µM
CC50 [3]: 3.2 µM
CC50 [4]: 13 µM
EC50 [8]: > 100 µM
EC50 [9]: > 50 µM
EC50 [5]: 0.44 µM
Activity [6]: inactive

COc1c(C)cc(/C(=C\CCCc2nnc(C)o2)c2ccc(C#N)cc2)cc1C(=O)SC
IC50 [1]: 3.2 µM
EC50 [2]: 0.6 µM
CC50 [3]: 8.9 µM
CC50 [4]: 36 µM
half-life [7]: 0.75 h
EC50 [8]: > 100 µM
EC50 [9]: 2.3 µM
EC50 [5]: 0.36 µM
Activity [6]: inactive

COc1c(C)cc(/C(=C/CCCc2nnc(C)o2)c2cccc(C#N)c2)cc1C(=O)SC
IC50 [1]: 7.7 µM
Activity [2]: inactive
CC50 [3]: 7.2 µM
CC50 [4]: 8.2 µM
Activity [5]: inactive
Activity [6]: inactive

Cc1ccnc2c1NC(=O)c1cccnc1N2C1CC1 [NEVIRAPINE]
EC50 [2]: 0.015 µM
CC50 [4]: 15 µM
Activity [6]: inactive

COc1c(C)cc(/C(=C/CCc2nnc(C)o2)c2ccc3oc(=O)n(C)c3c2)cc1C(=O)SC
IC50 [1]: 2.6 µM
EC50 [2]: 0.6 µM
CC50 [3]: 5.9 µM
CC50 [4]: 12 µM
half-life [7]: 12.3 h
EC50 [8]: > 100 µM
EC50 [9]: 1 µM
EC50 [5]: 0.69 µM
EC50 [6]: 4.7 µM

COc1c(C)cc(/C(=C\CCCc2nnc(C)o2)c2cc(C)c3on(C)c(=O)c3c2)cc1C(=O)SC
IC50 [1]: > 100 µM
EC50 [2]: 0.97 µM
CC50 [3]: 6 µM
CC50 [4]: 9.9 µM
EC50 [5]: 0.76 µM
Activity [6]: inactive

COc1c(C)cc(/C(=C\CCc2nnc(C)o2)c2cc(C)c3on(C)c(=O)c3c2)cc1C(=O)SC
IC50 [1]: 9.2 µM
EC50 [2]: 6.4 µM
CC50 [3]: 18 µM
CC50 [4]: 19 µM
EC50 [8]: > 100 µM
EC50 [9]: > 50 µM
EC50 [5]: 3.7 µM
Activity [6]: inactive

COC(=O)c1cc(/C(=C\CCc2nnc(C)o2)c2cccc(C#N)c2)cc(C)c1OC
IC50 [1]: 29 µM
Activity [2]: inactive
CC50 [3]: 4.5 µM
CC50 [4]: 8.1 µM
half-life [7]: 1.89 h
EC50 [8]: > 100 µM
EC50 [9]: > 50 µM
Activity [5]: inactive
Activity [6]: inactive

COC(=O)c1cc(C(=CCCc2nnc(C)o2)c2cc(C)c(OC)c(C(=O)SC)c2)cc(C)c1OC
IC50 [1]: 32 µM
Activity [2]: inactive
CC50 [3]: 13 µM
CC50 [4]: 3.9 µM
half-life [7]: 1.3 h
Activity [5]: inactive
Activity [6]: inactive

COc1c(C)cc(/C(=C/CCc2nnc(C)o2)c2cc(C)c3oc(=O)n(C)c3c2)cc1C(=O)SC
IC50 [1]: 90 µM
Activity [2]: inactive
CC50 [3]: 6.6 µM
CC50 [4]: 14 µM
Activity [5]: inactive
EC50 [6]: 5.9 µM

COC(=O)c1cc(/C(=C\CCc2nnn(C)n2)c2cccc(C#N)c2)cc(C)c1OC
IC50 [1]: 7.7 µM
EC50 [2]: 2.4 µM
CC50 [3]: 7.4 µM
CC50 [4]: 34 µM
half-life [7]: 0.7 h
EC50 [5]: 1.5 µM
Activity [6]: inactive

COc1c(C)cc(/C(=C/CCCc2nnc(C)o2)c2cc(C)c3onc(OC)c3c2)cc1C(=O)SC
IC50 [1]: 5.2 µM
Activity [2]: inactive
CC50 [3]: 0.78 µM
CC50 [4]: 1.1 µM
EC50 [8]: > 100 µM
EC50 [9]: > 50 µM
Activity [5]: inactive
Activity [6]: inactive

COC(=O)c1cc(/C(=C\CCc2nnc(C)o2)c2ccc(C#N)cc2)cc(C)c1OC
IC50 [1]: 24 µM
EC50 [2]: 3 µM
CC50 [3]: 28 µM
CC50 [4]: 16 µM
half-life [7]: 0.75 h
EC50 [5]: 2 µM
Activity [6]: inactive

COc1c(C)cc(/C(=C\CCc2nnc(C)o2)c2cc(C)c3onc(OC)c3c2)cc1C(=O)SC
IC50 [1]: 0.9 µM
EC50 [2]: 0.52 µM
CC50 [3]: 2.1 µM
CC50 [4]: 4.4 µM
half-life [7]: 18.2 h
EC50 [8]: > 100 µM
EC50 [9]: > 50 µM
EC50 [5]: 0.81 µM
Activity [6]: inactive

COC(=O)c1cc(C(=CCCc2nnn(C)n2)c2cc(C)c(OC)c(C(=O)SC)c2)cc(C)c1OC
IC50 [1]: 95 µM
Activity [2]: inactive
CC50 [3]: 1.6 µM
CC50 [4]: 1.4 µM
Activity [5]: inactive
Activity [6]: inactive

COc1c(C)cc(/C(=C\CCc2nnc(C)o2)c2ccc3oncc3c2)cc1C(=O)SC
IC50 [1]: 7.7 µM
EC50 [2]: 2.6 µM
CC50 [3]: 38 µM
EC50 [8]: > 100 µM
EC50 [9]: > 50 µM

COC(=O)c1cc(C(=CCCc2nnc(C)o2)c2cc(C)c(OC)c(C(=O)OC)c2)cc(C)c1OC
IC50 [1]: 71 µM
CC50 [3]: 40 µM
CC50 [4]: 37 µM
half-life [7]: 0.055 h
Activity [6]: inactive

COc1c(C)cc(/C(=C/CCCc2nnc(C)o2)c2cc(C)c3oc(=O)n(C)c3c2)cc1C(=O)SC
IC50 [1]: 36 µM
Activity [2]: inactive
CC50 [3]: 5.5 µM
CC50 [4]: 7.7 µM
Activity [5]: inactive
Activity [6]: inactive

COC(=O)CCC/C=C(\c1cc(C)c(OC)c(C(=O)OC)c1)c1cc(C)c2oc(=O)n(C)c2c1
Activity [6]: inactive

COC(=O)CCCC=C(c1cc(Br)c(OC)c(C(=O)OC)c1)c1cc(Br)c(OC)c(C(=O)OC)c1
CC50 [3]: 13 µM
CC50 [4]: 91 µM
half-life [7]: 0.103 h
Activity [6]: inactive

COc1c(C)cc(C(=CCCc2nnc(C)o2)c2cc(C)c(OC)c(C(=O)SC)c2)cc1C(=O)SC
IC50 [1]: > 100 µM
Activity [2]: inactive
CC50 [3]: 8.1 µM
CC50 [4]: 5.9 µM
Activity [5]: inactive
Activity [6]: inactive

COC(=O)CCCC=C(c1cc(Cl)c(OC)c(C(=O)OC)c1)c1cc(Cl)c(OC)c(C(=O)OC)c1
EC50 [2]: 0.01 µM
CC50 [3]: 32 µM
CC50 [4]: 160 µM
half-life [7]: 0.0967 h
EC50 [6]: 25 µM

COC(=O)c1cc(C(=CCCc2nnn(C)n2)c2cc(C)c(OC)c(C(=O)OC)c2)cc(C)c1OC
IC50 [1]: 53 µM
Activity [2]: inactive
CC50 [3]: 9.6 µM
CC50 [4]: 5 µM
half-life [7]: 0.4 h
Activity [5]: inactive
Activity [6]: inactive

COc1c(C)cc(/C(=C\CCc2nnc(C)o2)c2cccc(C#N)c2)cc1C(=O)SC
IC50 [1]: 9.3 µM
Activity [2]: inactive
CC50 [3]: 2.7 µM
CC50 [4]: 8.4 µM
half-life [7]: 3.68 h
EC50 [5]: 1.4 µM
Activity [6]: inactive

COc1c(C)cc(/C(=C/CCCc2nnc(C)o2)c2cc(C)c3on(C)c(=O)c3c2)cc1C(=O)SC
IC50 [1]: > 100 µM
Activity [2]: inactive
CC50 [3]: 12 µM
CC50 [4]: 25 µM
Activity [5]: inactive
Activity [6]: inactive

Reference: ChEMBL document CHEMBL1148795 (J Med Chem, 2007)
